Laboratory results: ChEMBL document CHEMBL1123656, “Synthesis and antitumor activity of tropolone derivatives. 4” (1987)

Key:
Format in all cases: functional, Mus musculus
P388 [1] = assay: Compound was evaluated for activity against P388 leukemia, at an intraperitoneal dose of 25 mg/kg
Method in brief: (§1)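 Mice bearing P388 leukemia were given the compound intraperitoneally, with activity read out as T/C (%). The full protocol is cited to earlier work.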

P388 [2] = assay: Compound was evaluated for activity against P388 leukemia, at an intraperitoneal dose of 12.5 mg/kg; method in brief: as §1
P388 [3] = assay: Compound was evaluated for activity against P388 leukemia, at an intraperitoneal dose of 50 mg/kg; method in brief: as §1
P388 [4] = assay: Compound was evaluated for activity against P388 leukemia, at an intraperitoneal dose of 400 mg/kg; method in brief: as §1
P388 [5] = assay: Compound was evaluated for activity against P388 leukemia, at an intraperitoneal dose of 200 mg/kg; method in brief: as §1
P388 [6] = assay: Compound was evaluated for activity against P388 leukemia, at an intraperitoneal dose of 100 mg/kg; method in brief: as §1
P388 [7] = assay: Compound was evaluated for activity against P388 leukemia, at an intraperitoneal dose of 20 mg/kg; method in brief: as §1
P388 [8] = assay: Compound was evaluated for activity against P388 leukemia, at an intraperitoneal dose of 6.3 mg/kg; method in brief: as §1
P388 [9] = assay: Compound was evaluated for activity against P388 leukemia, at an intraperitoneal dose of 3.1 mg/kg; method in brief: as §1
P388 [10] = assay: Compound was evaluated for activity against P388 leukemia, at an intraperitoneal dose of 5 mg/kg; method in brief: as §1
P388 [11] = assay: Compound was evaluated for activity against P388 leukemia, at an intraperitoneal dose of 10 mg/kg; method in brief: as §1

Row | Compound | T/C (P388 [1]) [%] | T/C (P388 [2]) [%] | T/C (P388 [3]) [%] | T/C (P388 [5]) [%] | T/C (P388 [6]) [%] | other results
1 | COc1ccc(C(c2ccc(C(C)C)cc(=O)c2O)c2ccc3ccccc3c2O)cc1 (configuration not stated) | 125 | 105 | 108 | – | – | –
2 | COc1ccc(C(C2=C(C)C(=O)c3ccccc3C2=O)c2ccc(C(C)C)cc(=O)c2O)cc1 (configuration not stated) | – | – | – | 131 | 114 | T/C (P388 [4]): 72%
3 | COc1ccc(C(c2ccc(C(C)C)cc(=O)c2O)c2c(O)c(C(=O)O)cc3ccccc23)cc1 (configuration not stated) | – | – | – | 0 | 141 | T/C (P388 [7]): 106%
4 | COc1ccc(C(c2cc(C(C)(C)C)ccc2O)c2ccc(C(C)C)cc(=O)c2O)cc1 (configuration not stated) | 116 | – | 116 | – | 120 | –
5 | COc1ccc(C(c2ccc(C(C)C)cc(=O)c2O)c2ccc3cccnc3c2O)cc1 (configuration not stated) | – | 141 | – | – | – | T/C (P388 [8]): 151%; T/C (P388 [9]): 144%
6 | COc1ccc(C(c2ccc(C(C)C)cc(=O)c2O)c2c(O)cc3oc(-c4ccccc4)cc(=O)c3c2O)cc1 (configuration not stated) | 127 | – | – | 148 | 136 | –
7 | COc1ccc(C(c2cc(O)ccc2O)c2ccc(C(C)C)cc(=O)c2O)cc1 (configuration not stated) | 142 | 128 | 128 | – | – | –
8 | COc1ccc(C(c2ccc(C(C)C)cc(=O)c2O)c2c(O)oc3ccccc3c2=O)cc1 (configuration not stated) | – | – | – | – | – | T/C (P388 [7]): 127%; T/C (P388 [10]): 128%; T/C (P388 [11]): 117%
9 | COc1ccc(C(C2=C(O)C(=O)c3ccccc3C2=O)c2ccc(C(C)C)cc(=O)c2O)cc1 (configuration not stated) | – | – | 0 | – | – | T/C (P388 [7]): 129%; T/C (P388 [10]): 108%
10 | CCOC(c1ccc(OC)cc1)c1ccc(C(C)C)cc(=O)c1O (configuration not stated) | – | – | – | – | 148 | –
11 | COc1ccc(C(c2ccc(C(C)C)cc(=O)c2O)C2Oc3c(Cl)c(OC)cc(OC)c3C2=O)cc1 (configuration not stated) | 117 | – | 109 | – | 130 | –
12 | COc1ccc(C(c2cc(C(C)(C)C)cc(O)c2O)c2ccc(C(C)C)cc(=O)c2O)cc1 (configuration not stated) | 127 | 110 | 168 | – | – | –
13 | COc1ccc(C(c2ccc(O)cc2O)c2ccc(C(C)C)cc(=O)c2O)cc1 (configuration not stated) | – | – | 98 | 136 | 104 | –
